Results as given in ChEMBL document CHEMBL4130477, “Metabolites from the Plant Endophytic Fungus Aspergillus sp. CPCC 400735 and Their Anti-HIV Activities” (J Nat Prod, 2017).
Calls of active or inactive are those of the source. No cut-off for these calls is given here.

Key:
[1] = test system: Human immunodeficiency virus 1; experiment: Antiviral activity against VSV-G pseudotyped HIV1 infected in human SupT1 cells at 100 uM after 48 hrs by luciferase reporter gene assay relative to control; format: functional; details: for inhibition at 100 µM: Human immunodeficiency virus 1, SUP-T1, 48 h
Summary of the method: (§1)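 VSV-G pseudotyped HIV-1 (pNL-Luc-E plus pHIT/G) was made by […] (2 × 105), harvested at 48 h through a 0.45 μm filter, and quantified by p24 ELISA. […] Compounds were screened at 100 μM; IC50 was determined for those above 60% inhibition.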

[2] = test system: Human immunodeficiency virus 1; experiment: Antiviral activity against VSV-G pseudotyped HIV1 infected in human SupT1 cells after 48 hrs by luciferase reporter gene assay; format: functional, organism-based; details: Human immunodeficiency virus 1, SUP-T1, 48 h; summary of the method: as §1
[3] = Cytotoxicity against human SupT1 cells assessed as decrease in cell viability after 48 hrs by CCK-8 assay; format: cell-based, SUP-T1

| SMILES | inhibition at 100 µM [1] [%] | IC50 [2] [µM] | CC50 at 48 h [3] [µM] | inhibition [1] |
| --- | --- | --- | --- | --- |
| COC(OC)C1CCC(C(C)(C)O)OC1CC/C(C)=C/CC/C(C)=C/C[C@]1(O)C(=O)c2c(O)cc(C)c3c(O)c(C)c(O)c(c23)C1=O (stereo partly drawn) | 99.8 | 2.4 | > 100 | – |
| COC(=O)c1cc(O)cc(OC)c1Oc1cc(C)cc(O)c1C(=O)O [ASTERRIC ACID] | 8.53 | – | – | – |
| COC1=C(c2ccc(O)cc2)[C@@H](Cc2ccc(O)cc2)OC1=O | 72.8 | 68.7 | 96.5 | – |
| COC(=O)[C@]1(Cc2ccc(O)cc2)OC(=O)C(O)=C1c1ccc(O)cc1 | 60.8 | 84.5 | > 100 | – |
| COc1cc(O)cc(C(=O)O)c1Oc1cc(C)cc(O)c1C(=O)O | 25.5 | – | – | – |
| COC(=O)[C@]1(Cc2ccc(O)cc2)OC(=O)C(OC)=C1c1ccc(O)cc1 | 68.7 | 74.8 | > 100 | – |
| O=C1Nc2ccc(Cl)cc2[C@@](C#CC2CC2)(C(F)(F)F)O1 [EFAVIRENZ] | – | 0.0004 | – | – |
| O=C1O[C@H](Cc2ccc(O)cc2)C(c2ccc(O)cc2)=C1O | 62.2 | 54.2 | > 100 | – |
| C/C(=C\CC/C(C)=C/C[C@]1(O)C(=O)c2c(O)cc(C)c3c(O)c(C)c(O)c(c23)C1=O)CC/C=C(/CC[C@@H](O)C(C)(C)O)C(=O)O | 48.1 | – | – | – |
| COc1cc(/C=C2\OC(=O)C(c3ccc(O)cc3)=C2O)cc(O)c1O | 69.8 | 78.3 | > 100 | – |
| COc1cc(/C=C2\OC(=O)C(c3ccc(O)cc3)=C2O)cc(OC)c1O | 52.3 | 43.7 | > 100 | – |
| O=C1O/C(=C\c2ccc(O)cc2)C(O)=C1c1ccc(O)c(O)c1 | 74.8 | 72.4 | > 100 | – |
| COC(=O)c1cc(O)cc(OC)c1Oc1c(Cl)c(C)c(Cl)c(O)c1C(=O)O | – | – | – | inactive |
| COC(=O)[C@@]1(Cc2ccc(O)c(C[C@H](O)C(C)(C)O)c2)OC(=O)C(OC)=C1c1ccc(O)cc1 | 73.4 | 67.2 | > 100 | – |
| CC1=C(C)[C@H]2[C@H](Cc3ccccc3)NC(=O)[C@]23OC(=O)C/C=C(/C)C(=O)[C@@H](C)C/C=C/[C@H]3[C@@H]1O | 79.5 | 28.9 | 70.8 | – |
| C=C1[C@@H](C)[C@H]2[C@H](Cc3ccccc3)NC(=O)[C@]23OC(=O)/C=C/[C@H](C)[C@H](O)[C@@H](C)C/C=C/[C@H]3[C@@H]1O | 100 | 25.8 | 95.1 | – |
| C[C@H]1/C=C/OC(=O)O[C@@]23C(=O)N[C@@H](Cc4ccccc4)[C@@H]2[C@H](C)[C@@]2(C)OC2[C@@H]3/C=C/C[C@H](C)C1=O (stereo partly drawn) | 54.3 | – | – | – |
| Cc1c(O)c(O)c(O)c(C=O)c1-c1cc2c(C=O)c(C)c(O)c(O)c2o1 | 94.7 | 20.2 | > 100 | – |

| SMILES | inhibition at 100 µM [1] [%] | IC50 [2] [µM] | CC50 at 48 h [3] [µM] | inhibition [1] |
| --- | --- | --- | --- | --- |
| C/C(=C\CC/C(C)=C/C[C@]1(O)C(=O)c2c(O)cc(C)c3c(O)c(C)c(O)c(c23)C1=O)CC/C=C(\CO)CC[C@@H](O)C(C)(C)O | 98.6 | 22.1 | > 100 | – |
| COC(=O)c1cc(O)cc(OC)c1C(=O)c1c(O)cc(C)cc1O [SULOCHRIN] | 53.8 | – | – | – |
| CC1=C(C)[C@H]2[C@H](Cc3ccccc3)NC(=O)[C@]23OC(=O)/C=C/[C@H](C)[C@H](O)[C@@H](C)C/C=C/[C@H]3[C@@H]1O | 100 | 9.2 | > 100 | – |
| Cc1c(O)c(O)c2c(c1C=O)[C@@H]1O[C@H](O2)c2c(C)c(O)c(O)c(O)c2C1=O | 99.9 | 6.6 | > 100 | – |
| COc1cc(/C=C2\OC(=O)C(c3ccc(O)cc3)=C2O)ccc1O | – | – | – | inactive |
| O=C1O/C(=C\c2ccc(O)c(O)c2)C(O)=C1c1ccc(O)cc1 | 72.3 | 40 | > 100 | – |
| O=C1O/C(=C\c2ccc(O)cc2)C(O)=C1c1ccc(O)cc1 | – | – | – | inactive |
| COC(=O)[C@@]1(Cc2ccc3c(c2)C[C@H](O)C(C)(C)O3)OC(=O)C(OC)=C1c1ccc(O)cc1 | 84.8 | 48 | 93 | – |
| CC1=C(C)[C@H]2[C@H](Cc3ccccc3)NC(=O)[C@@]2(O)[C@@H](/C=C/C[C@H](C)C(=O)[C@H](C)O)[C@@H]1O [CYTOCHALASIN Z13] | 44.9 | – | – | – |
| Nc1ccn([C@@H]2CS[C@H](CO)O2)c(=O)n1 [LAMIVUDINE] | – | 0.1 | – | – |
| C/C(=C\CC/C(C)=C/C[C@]1(O)C(=O)c2c(O)cc(C)c3c(O)c(C)c(O)c(c23)C1=O)CC/C=C(\CC[C@@H](O)C(C)(C)O)C(=O)O | 96.8 | 32.6 | 78.6 | – |
| COC(=O)c1cc(O)cc(OC)c1C(=O)c1c(O)c(Cl)c(C)c(Cl)c1O [DIHYDROGEODIN] | 91.1 | 56.3 | > 100 | – |
| COC(=O)[C@@]1(Cc2ccc(O)c(C[C@@H](O)C(C)(C)O)c2)OC(=O)C(OC)=C1c1ccc(O)cc1 | 64.3 | 82.3 | 94.3 | – |
| C/C1=C\CC(=O)O[C@@]23C(=O)N[C@@H](Cc4ccccc4)[C@@H]2[C@H](C)[C@@]2(C)O[C@H]2[C@@H]3/C=C/C[C@H](C)C1=O | 81.5 | 41.6 | 98.6 | – |
| Cc1c(O)c(O)c(O)c2c1COC2 | 90.8 | 49.3 | 91.4 | – |
| CC(C)=CCC/C(=C/CC/C(C)=C/CC/C(C)=C/C[C@]1(O)C(=O)c2c(O)cc(C)c3c(O)c(C)c(O)c(c23)C1=O)CO | 100 | 4.5 | > 100 | – |
| CC1=C(C)[C@H]2[C@H](Cc3ccccc3)NC(=O)[C@]23OC(=O)/C=C/[C@@](C)(O)C[C@@H](C)C/C=C/[C@H]3[C@@H]1O [CYTOCHALASIN Z9] | 98.7 | 14.4 | > 100 | – |
